Measured values published in ChEMBL document CHEMBL2424622, “Development of amino-pyrimidine inhibitors of c-Jun N-terminal kinase (JNK): kinase profiling guided optimization of a 1,2,3-benzotriazole lead” (Bioorg Med Chem Lett, 2013).

Assays:
[1] = molecular target: Fibroblast growth factor receptor 3 (Homo sapiens) (UniProt P22607); experiment: Competitive binding affinity to FGFR3 (unknown origin) at 10 uM in presence of ATP relative to control
In short: (§1)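 In vitro ATP-site competition binding assay, part of profiling against a diverse panel of 128 kinases. Each compound was tested at a single concentration of 10 µM. Kinome selectivity was summarized as S15 selectivity scores.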

[2] = molecular target: Fibroblast growth factor receptor 1 (Homo sapiens) (UniProt P11362); experiment: Competitive binding affinity to FGFR1 (unknown origin) at 10 uM in presence of ATP relative to control; in short: as §1
[3] = molecular target: T1, Ephrin type-B receptor 1 (Homo sapiens) (UniProt P54762); experiment: Competitive binding affinity to EPHB1 (unknown origin) at 10 uM in presence of ATP relative to control; in short: as §1
T1 sequence (whole entry): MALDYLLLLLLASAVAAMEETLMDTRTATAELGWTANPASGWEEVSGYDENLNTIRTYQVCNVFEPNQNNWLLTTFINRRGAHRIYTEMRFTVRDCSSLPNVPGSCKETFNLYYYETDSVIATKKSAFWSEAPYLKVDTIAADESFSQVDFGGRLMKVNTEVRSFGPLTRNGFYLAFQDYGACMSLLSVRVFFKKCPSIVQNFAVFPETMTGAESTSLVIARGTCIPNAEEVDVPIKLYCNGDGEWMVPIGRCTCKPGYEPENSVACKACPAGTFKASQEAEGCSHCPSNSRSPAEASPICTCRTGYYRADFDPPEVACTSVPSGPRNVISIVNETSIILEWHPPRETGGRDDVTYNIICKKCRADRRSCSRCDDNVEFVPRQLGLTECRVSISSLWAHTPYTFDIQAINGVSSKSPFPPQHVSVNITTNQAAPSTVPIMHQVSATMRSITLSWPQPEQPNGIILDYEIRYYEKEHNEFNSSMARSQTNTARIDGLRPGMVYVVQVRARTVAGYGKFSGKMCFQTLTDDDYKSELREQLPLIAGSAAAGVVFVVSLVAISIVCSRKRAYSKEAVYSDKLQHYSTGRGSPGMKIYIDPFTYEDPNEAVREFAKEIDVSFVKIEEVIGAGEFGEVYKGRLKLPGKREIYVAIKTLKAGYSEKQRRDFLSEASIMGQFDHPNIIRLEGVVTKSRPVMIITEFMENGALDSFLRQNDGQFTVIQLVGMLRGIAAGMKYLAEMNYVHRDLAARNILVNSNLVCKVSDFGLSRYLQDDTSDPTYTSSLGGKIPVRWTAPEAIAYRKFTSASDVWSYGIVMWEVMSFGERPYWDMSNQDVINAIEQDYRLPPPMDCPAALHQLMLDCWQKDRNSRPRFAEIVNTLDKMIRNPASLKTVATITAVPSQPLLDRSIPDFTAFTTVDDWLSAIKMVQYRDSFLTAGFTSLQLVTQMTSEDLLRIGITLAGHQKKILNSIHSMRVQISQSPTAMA

[4] = molecular target: Ephrin type-A receptor 5 (Homo sapiens) (UniProt P54756); experiment: Competitive binding affinity to EPHA5 (unknown origin) at 10 uM in presence of ATP relative to control; in short: as §1
[5] = molecular target: Death-associated protein kinase 2 (Homo sapiens, UniProt Q9UIK4); experiment: Competitive binding affinity to DAPK2 (unknown origin) at 10 uM in presence of ATP relative to control
In short: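 In vitro ATP-site competition binding assay across a diverse panel of 128 kinases, with each compound tested at a single concentration. Kinase binding is expressed relative to control.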

[6] = molecular target: BMP-2-inducible protein kinase (Homo sapiens) (UniProt Q9NSY1); experiment: Competitive binding affinity to BIKE (unknown origin) at 10 uM in presence of ATP relative to control
[7] = molecular target: RAC-alpha serine/threonine-protein kinase (Homo sapiens) (UniProt P31749); experiment: Competitive binding affinity to AKT1 (unknown origin) at 10 uM in presence of ATP relative to control
[8] = molecular target: Tyrosine-protein kinase ABL1 (Homo sapiens) (UniProt P00519); experiment: Competitive binding affinity to ABL1 (unknown origin) at 10 uM in presence of ATP relative to control
[9] = molecular target: Protein-tyrosine kinase 2-beta (Homo sapiens) (UniProt Q14289); experiment: Competitive binding affinity to PTK2B (unknown origin) at 10 uM in presence of ATP relative to control
In short: (§2)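 In vitro ATP-site competition binding assay across a diverse panel of 128 kinases, with compound tested at a single concentration. Kinase selectivity scores (S15) were calculated from the panel profiles.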

[10] = molecular target: T2, Phosphorylase b kinase gamma catalytic chain, liver/testis isoform (Homo sapiens) (UniProt P15735); experiment: Competitive binding affinity to PHKG2 (unknown origin) at 10 uM in presence of ATP relative to control; in short: as §2
T2 sequence (whole entry): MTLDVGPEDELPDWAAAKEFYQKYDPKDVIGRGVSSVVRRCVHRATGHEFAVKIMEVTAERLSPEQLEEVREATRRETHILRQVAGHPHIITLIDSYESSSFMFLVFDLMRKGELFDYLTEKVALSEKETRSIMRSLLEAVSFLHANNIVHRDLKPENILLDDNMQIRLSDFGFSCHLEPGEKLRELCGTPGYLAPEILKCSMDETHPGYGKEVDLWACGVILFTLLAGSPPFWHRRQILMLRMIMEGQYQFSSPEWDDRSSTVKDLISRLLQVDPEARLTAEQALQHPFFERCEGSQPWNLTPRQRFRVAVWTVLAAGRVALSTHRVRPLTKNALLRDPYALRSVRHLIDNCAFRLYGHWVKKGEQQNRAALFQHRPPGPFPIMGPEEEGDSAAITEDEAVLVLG

[11] = molecular target: Serine/threonine-protein kinase PAK 1 (Homo sapiens) (UniProt Q13153); experiment: Competitive binding affinity to PAK1 (unknown origin) at 10 uM in presence of ATP relative to control; in short: as §2
[12] = molecular target: Serine/threonine-protein kinase PAK 3 (Homo sapiens) (UniProt O75914); experiment: Competitive binding affinity to PAK3 (unknown origin) at 10 uM in presence of ATP relative to control; in short: as §2
[13] = molecular target: Serine/threonine-protein kinase Nek6 (Homo sapiens) (UniProt Q9HC98); experiment: Competitive binding affinity to NEK6 (unknown origin) at 10 uM in presence of ATP relative to control; in short: as §2
[14] = molecular target: Serine/threonine-protein kinase MARK2 (Homo sapiens) (UniProt Q7KZI7); experiment: Competitive binding affinity to MARK2 (unknown origin) at 10 uM in presence of ATP relative to control; in short: as §2
Sequence of Serine/threonine-protein kinase MARK2 (Homo sapiens) (Q7KZI7 whole entry): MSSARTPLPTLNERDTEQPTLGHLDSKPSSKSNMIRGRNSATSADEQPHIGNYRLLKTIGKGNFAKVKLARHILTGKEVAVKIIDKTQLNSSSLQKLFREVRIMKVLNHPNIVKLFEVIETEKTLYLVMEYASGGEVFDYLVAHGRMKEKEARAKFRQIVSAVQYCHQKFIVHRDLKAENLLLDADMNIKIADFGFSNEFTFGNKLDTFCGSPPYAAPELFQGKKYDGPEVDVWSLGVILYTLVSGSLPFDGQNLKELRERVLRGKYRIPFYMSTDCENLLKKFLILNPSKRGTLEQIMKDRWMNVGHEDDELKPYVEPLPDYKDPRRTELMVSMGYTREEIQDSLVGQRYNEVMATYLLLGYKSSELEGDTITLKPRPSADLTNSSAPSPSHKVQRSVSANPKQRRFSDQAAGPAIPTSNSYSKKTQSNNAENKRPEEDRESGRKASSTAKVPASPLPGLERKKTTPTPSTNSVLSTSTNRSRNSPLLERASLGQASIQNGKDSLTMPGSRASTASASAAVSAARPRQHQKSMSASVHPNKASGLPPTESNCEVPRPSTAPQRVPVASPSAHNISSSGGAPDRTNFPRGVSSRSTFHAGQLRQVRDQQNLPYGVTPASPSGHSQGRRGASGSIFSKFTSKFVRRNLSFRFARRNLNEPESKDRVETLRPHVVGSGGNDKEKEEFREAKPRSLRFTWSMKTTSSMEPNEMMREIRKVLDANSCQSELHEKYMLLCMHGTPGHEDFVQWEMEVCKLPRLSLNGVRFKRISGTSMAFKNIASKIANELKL

Sequence of Protein-tyrosine kinase 2-beta (Homo sapiens) (Q14289 whole entry, looked up): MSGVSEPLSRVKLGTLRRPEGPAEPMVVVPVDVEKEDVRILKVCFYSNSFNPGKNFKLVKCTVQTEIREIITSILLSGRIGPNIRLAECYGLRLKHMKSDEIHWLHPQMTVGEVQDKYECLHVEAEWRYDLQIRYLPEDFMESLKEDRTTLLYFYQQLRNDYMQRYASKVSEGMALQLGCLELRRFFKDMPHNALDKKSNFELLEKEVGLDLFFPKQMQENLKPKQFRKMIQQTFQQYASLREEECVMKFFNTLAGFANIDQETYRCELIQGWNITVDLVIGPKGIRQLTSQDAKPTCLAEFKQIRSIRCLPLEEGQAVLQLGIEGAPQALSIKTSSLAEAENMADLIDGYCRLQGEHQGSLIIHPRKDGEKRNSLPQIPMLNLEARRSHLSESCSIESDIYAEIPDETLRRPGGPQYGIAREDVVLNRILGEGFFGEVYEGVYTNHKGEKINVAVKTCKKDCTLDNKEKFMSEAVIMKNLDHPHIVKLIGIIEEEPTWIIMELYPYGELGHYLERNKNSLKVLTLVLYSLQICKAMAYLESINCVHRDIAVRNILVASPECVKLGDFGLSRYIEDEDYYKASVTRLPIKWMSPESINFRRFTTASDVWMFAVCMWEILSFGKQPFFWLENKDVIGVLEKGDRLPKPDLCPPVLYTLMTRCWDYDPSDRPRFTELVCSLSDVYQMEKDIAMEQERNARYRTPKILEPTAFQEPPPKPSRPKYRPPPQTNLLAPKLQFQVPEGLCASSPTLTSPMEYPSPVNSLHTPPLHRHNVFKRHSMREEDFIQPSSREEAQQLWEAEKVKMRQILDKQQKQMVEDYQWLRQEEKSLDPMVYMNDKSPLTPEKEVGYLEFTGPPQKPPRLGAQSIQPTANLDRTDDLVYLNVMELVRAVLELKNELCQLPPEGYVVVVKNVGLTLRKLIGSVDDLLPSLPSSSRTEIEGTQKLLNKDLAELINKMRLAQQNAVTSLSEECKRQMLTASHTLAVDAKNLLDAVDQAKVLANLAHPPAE
Sequence of BMP-2-inducible protein kinase (Homo sapiens) (Q9NSY1 whole entry, looked up): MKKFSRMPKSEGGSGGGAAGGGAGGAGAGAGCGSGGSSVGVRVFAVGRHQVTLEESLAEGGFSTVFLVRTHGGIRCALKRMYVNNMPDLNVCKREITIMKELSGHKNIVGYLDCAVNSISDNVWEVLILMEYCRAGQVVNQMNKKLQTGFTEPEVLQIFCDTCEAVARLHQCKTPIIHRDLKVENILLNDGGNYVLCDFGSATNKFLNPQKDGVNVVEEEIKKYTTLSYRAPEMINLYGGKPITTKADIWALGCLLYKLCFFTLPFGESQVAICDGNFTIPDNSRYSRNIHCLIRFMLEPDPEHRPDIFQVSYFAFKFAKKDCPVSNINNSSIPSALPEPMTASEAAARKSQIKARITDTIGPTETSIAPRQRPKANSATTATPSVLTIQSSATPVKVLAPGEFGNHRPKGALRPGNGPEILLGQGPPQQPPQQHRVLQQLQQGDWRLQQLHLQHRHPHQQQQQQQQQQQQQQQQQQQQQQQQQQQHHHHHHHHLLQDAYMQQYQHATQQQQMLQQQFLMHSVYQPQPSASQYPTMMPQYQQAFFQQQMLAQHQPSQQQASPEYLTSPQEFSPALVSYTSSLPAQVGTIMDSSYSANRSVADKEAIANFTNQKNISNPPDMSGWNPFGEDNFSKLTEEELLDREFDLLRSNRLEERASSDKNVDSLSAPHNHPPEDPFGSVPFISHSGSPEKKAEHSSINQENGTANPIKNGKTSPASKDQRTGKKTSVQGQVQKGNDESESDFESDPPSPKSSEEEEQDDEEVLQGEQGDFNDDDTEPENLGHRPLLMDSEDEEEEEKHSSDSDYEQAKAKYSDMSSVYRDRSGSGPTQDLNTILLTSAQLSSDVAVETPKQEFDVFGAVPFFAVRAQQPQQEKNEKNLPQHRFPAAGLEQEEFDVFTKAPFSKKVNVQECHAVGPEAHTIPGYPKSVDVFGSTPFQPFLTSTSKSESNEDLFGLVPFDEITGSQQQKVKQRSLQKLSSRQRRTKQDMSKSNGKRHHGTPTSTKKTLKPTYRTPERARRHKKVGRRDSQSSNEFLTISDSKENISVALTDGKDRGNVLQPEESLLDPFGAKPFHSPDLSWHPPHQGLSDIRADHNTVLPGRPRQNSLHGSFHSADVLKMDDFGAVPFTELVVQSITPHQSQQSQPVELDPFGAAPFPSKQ
Sequence of Death-associated protein kinase 2 (Q9UIK4 whole entry, looked up): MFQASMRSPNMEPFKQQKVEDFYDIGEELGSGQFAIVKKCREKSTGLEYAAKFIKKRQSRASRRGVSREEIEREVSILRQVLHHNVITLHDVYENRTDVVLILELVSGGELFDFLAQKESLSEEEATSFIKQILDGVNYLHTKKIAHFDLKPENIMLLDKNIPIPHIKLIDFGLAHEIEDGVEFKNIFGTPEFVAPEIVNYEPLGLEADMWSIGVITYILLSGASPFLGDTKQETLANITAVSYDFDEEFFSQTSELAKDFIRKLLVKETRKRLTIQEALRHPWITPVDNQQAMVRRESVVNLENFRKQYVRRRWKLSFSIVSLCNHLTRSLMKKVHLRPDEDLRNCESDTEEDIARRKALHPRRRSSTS
Sequence of Serine/threonine-protein kinase PAK 3 (Homo sapiens) (O75914 whole entry, looked up): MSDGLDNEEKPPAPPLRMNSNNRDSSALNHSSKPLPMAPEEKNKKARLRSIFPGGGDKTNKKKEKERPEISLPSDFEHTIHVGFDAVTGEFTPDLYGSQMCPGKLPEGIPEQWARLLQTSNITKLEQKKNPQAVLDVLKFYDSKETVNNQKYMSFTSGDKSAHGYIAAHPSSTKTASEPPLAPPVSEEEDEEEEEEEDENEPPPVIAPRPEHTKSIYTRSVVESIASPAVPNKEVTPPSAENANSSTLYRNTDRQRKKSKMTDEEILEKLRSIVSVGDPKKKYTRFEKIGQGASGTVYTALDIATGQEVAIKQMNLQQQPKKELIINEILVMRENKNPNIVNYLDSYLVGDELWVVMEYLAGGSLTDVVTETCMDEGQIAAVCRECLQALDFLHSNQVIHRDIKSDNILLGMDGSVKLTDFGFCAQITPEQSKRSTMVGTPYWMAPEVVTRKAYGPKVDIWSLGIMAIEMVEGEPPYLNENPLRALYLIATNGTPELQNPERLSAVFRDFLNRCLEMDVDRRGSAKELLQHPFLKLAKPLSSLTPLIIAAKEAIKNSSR
Sequence of Fibroblast growth factor receptor 3 (Homo sapiens) (P22607 23-806 limits assumed): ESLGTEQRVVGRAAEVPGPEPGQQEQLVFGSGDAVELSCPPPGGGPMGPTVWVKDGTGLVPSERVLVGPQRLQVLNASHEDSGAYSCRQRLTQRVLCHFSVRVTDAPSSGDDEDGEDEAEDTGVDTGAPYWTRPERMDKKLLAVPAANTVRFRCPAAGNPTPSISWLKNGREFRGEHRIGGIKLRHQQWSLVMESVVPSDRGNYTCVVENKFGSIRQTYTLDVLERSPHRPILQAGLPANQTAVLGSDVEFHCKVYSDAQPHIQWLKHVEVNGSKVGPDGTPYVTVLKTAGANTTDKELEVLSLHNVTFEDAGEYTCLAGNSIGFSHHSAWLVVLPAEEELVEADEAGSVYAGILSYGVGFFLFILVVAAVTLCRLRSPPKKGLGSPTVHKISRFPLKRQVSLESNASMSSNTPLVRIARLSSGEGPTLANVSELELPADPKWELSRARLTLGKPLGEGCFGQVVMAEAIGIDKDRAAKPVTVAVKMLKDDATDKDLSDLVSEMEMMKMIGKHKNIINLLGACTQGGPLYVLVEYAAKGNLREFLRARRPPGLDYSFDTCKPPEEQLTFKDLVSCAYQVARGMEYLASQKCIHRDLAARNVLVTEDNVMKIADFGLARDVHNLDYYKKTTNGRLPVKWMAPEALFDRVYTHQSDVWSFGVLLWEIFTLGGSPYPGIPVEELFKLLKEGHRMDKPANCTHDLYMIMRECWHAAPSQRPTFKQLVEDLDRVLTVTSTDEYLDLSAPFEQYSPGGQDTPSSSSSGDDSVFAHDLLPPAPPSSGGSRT
Sequence of Serine/threonine-protein kinase Nek6 (Homo sapiens) (Q9HC98 whole entry): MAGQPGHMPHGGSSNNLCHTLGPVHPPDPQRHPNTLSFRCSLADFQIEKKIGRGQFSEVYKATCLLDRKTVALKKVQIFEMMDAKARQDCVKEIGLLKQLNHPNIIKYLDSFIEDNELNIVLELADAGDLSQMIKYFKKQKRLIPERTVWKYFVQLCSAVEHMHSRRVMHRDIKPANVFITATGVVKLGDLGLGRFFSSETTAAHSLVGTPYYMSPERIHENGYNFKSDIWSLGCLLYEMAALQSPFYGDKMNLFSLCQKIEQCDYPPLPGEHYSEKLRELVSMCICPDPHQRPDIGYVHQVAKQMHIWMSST

SMILES: O[C@H]1CC[C@H](Nc2nccc(-n3nnc4ccccc43)n2)CC1
- inhibition [1]: < 50%
- inhibition [2]: < 50%
- inhibition [3]: < 50%
- inhibition [4]: < 50%
- inhibition [5]: 96%
- inhibition [6]: 86%
- inhibition [7]: < 50%
- inhibition [8]: < 50%
- inhibition [9]: < 50%
- inhibition [10]: 83%
- inhibition [11]: < 50%
- inhibition [12]: 76%
- inhibition [13]: 73%
- inhibition [14]: < 50%

SMILES: CS(=O)(=O)CCCOc1cccc2c1ccn2-c1ccnc(N[C@H]2CC[C@H](C(=O)N3CCC(O)CC3)CC2)n1
- inhibition [5]: > 85%

SMILES: O[C@H]1CC[C@H](Nc2nccc(-n3ncc4ccccc43)n2)CC1
- inhibition [1]: < 50%
- inhibition [2]: < 50%
- inhibition [3]: < 50%
- inhibition [4]: < 50%
- inhibition [5]: < 50%
- inhibition [6]: 81%
- inhibition [7]: < 50%
- inhibition [8]: < 50%
- inhibition [9]: < 50%
- inhibition [10]: < 50%
- inhibition [11]: < 50%
- inhibition [12]: 75%
- inhibition [13]: < 50%
- inhibition [14]: < 50%

SMILES: O[C@H]1CC[C@H](Nc2nccc(-c3n[nH]c4ccccc34)n2)CC1
- inhibition [1]: 74%
- inhibition [2]: 80%
- inhibition [3]: < 50%
- inhibition [4]: < 50%
- inhibition [5]: 94%
- inhibition [6]: 99%
- inhibition [7]: < 50%
- inhibition [8]: < 50%
- inhibition [9]: 77%
- inhibition [10]: 90%
- inhibition [11]: 68%
- inhibition [12]: 99%
- inhibition [13]: 77%
- inhibition [14]: 88%

SMILES: O[C@H]1CC[C@H](Nc2nccc(-n3ccc4ccccc43)n2)CC1
- inhibition [1]: < 50%
- inhibition [2]: < 50%
- inhibition [3]: < 50%
- inhibition [4]: < 50%
- inhibition [5]: < 50%
- inhibition [6]: < 50%
- inhibition [7]: < 50%
- inhibition [8]: < 50%
- inhibition [9]: < 50%
- inhibition [10]: < 50%
- inhibition [11]: < 50%
- inhibition [12]: < 50%
- inhibition [13]: < 50%
- inhibition [14]: < 50%

SMILES: O=C([C@H]1CC[C@H](Nc2nccc(-n3nnc4ccccc43)n2)CC1)N1CCOCC1
- inhibition [1]: < 50%
- inhibition [2]: < 50%
- inhibition [3]: < 50%
- inhibition [4]: < 50%
- inhibition [5]: < 50%
- inhibition [6]: 87%
- inhibition [7]: < 50%
- inhibition [8]: 92%
- inhibition [9]: < 50%
- inhibition [10]: < 50%
- inhibition [11]: < 50%
- inhibition [12]: < 50%
- inhibition [13]: 66%
- inhibition [14]: < 50%

SMILES: N[C@H]1CC[C@H](Nc2nccc(-n3nnc4ccccc43)n2)CC1
- inhibition [1]: < 50%
- inhibition [2]: < 50%
- inhibition [3]: 73%
- inhibition [4]: < 50%
- inhibition [5]: 94%
- inhibition [6]: 99%
- inhibition [7]: < 50%
- inhibition [8]: < 50%
- inhibition [9]: < 50%
- inhibition [10]: 100%
- inhibition [11]: < 50%
- inhibition [12]: 90%
- inhibition [13]: < 50%
- inhibition [14]: 78%
